In paper PMC11904481 (ESMO Open, 2025):
Like-named read-outs stand apart in the source and are kept apart here.

Columns and labels:
[1] = system: patients with locally advanced unresectable or metastatic, relapsed and/or refractory nonhematological malignancies; assay: Phase I clinical activity; format: in vivo, human
How it was run: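 Open-label multicenter dose escalation in adults with MAPK-altered or 11q-AMP solid tumors. The test compound was given i.v. on three schedules: weekly per 28-day cycle at 0.45-5.4 mg/kg (1-2 h infusion) or 4.8-9.6 mg/kg (4 h); or on days 1, 4, 8 (±11, 15) per 21-day cycle at 3.6-11.3 mg/kg. Investigator assessed response by RECIST v1.1. Evaluable patients had ≥1 dose plus baseline and ≥1 post-treatment tumor assessment.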

[2] = Phase I plasma pharmacokinetics; format: in vivo, human
[3] = system: models of head and neck SCC; conditions: cited from earlier work
[4] = target: human ether-a-go-go-related gene (hERG) potassium channel (Homo sapiens, UniProt Q12809); assay: hERG potassium channel inhibition; format: biochemical
[5] = system: patients with locally advanced unresectable or metastatic, relapsed and/or refractory nonhematological malignancies; assay: Phase I dose escalation: MTD / DLT determination; format: in vivo, human
How it was run: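 I.v. test compound started at 0.45 mg/kg weekly in 28-day cycles (1 h infusion). Accelerated titration used single-patient cohorts with 100% increments up to 3.6 mg/kg, then 3 + 3 cohorts above 3.6 mg/kg. Schedule 2: weekly, 4 h infusion (minimum 2 h). Schedule 3: days 1, 4, 8 (later also 11, 15) of 21-day cycles, ≥4 h infusion, ≥6 h for doses >9.6 mg/kg. MTD/RP2D derived from DLTs.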

ERK1/2 kinase = conditions: read-out: enzymatic IC50; cited from earlier work
[6] = system: patient-derived xenograft (PDX) models of esophageal squamous cell carcinoma; conditions: cited from earlier work
[7] = 11q13-amplified (11q-AMP) PDX models of esophageal SCC
[8] = 11q13WT PDX models of esophageal SCC

Sequence of human ether-a-go-go-related gene (hERG) potassium channel (Q12809 whole entry): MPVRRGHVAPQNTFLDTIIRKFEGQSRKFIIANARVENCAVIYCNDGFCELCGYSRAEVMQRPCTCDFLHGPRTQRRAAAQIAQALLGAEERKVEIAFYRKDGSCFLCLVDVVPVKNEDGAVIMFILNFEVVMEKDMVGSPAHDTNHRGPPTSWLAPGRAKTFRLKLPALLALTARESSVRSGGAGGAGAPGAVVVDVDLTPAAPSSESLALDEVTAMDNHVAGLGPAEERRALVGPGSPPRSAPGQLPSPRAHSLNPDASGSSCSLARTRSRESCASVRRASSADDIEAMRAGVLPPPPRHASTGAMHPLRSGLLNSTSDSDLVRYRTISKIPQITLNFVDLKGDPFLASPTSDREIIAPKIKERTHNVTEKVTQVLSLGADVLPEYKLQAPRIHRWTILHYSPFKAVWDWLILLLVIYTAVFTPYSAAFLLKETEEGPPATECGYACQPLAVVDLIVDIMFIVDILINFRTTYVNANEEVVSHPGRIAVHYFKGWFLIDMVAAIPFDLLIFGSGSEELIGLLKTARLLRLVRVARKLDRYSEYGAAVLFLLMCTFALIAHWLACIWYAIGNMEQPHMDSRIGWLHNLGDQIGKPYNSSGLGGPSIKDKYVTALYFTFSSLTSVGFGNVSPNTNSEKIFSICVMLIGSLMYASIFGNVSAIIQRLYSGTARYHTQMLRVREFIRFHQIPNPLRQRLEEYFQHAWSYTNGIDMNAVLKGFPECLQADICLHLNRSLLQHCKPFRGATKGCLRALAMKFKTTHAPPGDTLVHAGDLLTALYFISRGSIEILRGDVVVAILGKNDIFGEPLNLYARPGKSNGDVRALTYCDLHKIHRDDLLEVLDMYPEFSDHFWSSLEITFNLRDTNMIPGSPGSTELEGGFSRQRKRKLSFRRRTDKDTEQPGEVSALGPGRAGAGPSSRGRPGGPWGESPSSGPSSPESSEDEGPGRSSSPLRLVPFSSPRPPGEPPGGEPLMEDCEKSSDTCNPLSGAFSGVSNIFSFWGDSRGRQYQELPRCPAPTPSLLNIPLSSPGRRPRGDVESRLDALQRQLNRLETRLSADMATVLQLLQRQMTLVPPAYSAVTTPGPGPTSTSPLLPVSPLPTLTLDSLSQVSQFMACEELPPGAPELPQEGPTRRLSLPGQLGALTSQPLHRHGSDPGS

SMILES: O=C1Nc2cc3[nH]nc(-c4ccncc4)c3cc2CN1Cc1ccccc1 [KO-947]
- best overall response ([1]; all schedules): stable disease
- complete or partial responses ([1]; all schedules): No complete or partial responses
- patients discontinued owing to disease progression ([1]; schedule 3): 67%
- stable disease as best overall response ([1]; schedule 3): 37%
- stable disease as best overall response ([1]; schedules 1 and 2): 15%
- plasma concentration ([2]; 11.3 mg/kg, cohort 5 of schedule 3, 6-hour infusion, held for ∼4 hours): ~3.6 µg/mL
- dose proportionality of exposure, slope ([2]; after a single dose, noncompartmental analysis): 1.2
- accumulation ([2]; all dosing schedules): None to minimal accumulation
- half-life ([2]; human, plasma, intravenous): 6.5 to 24 h
- half-life ([2]; human, plasma, intravenous, 3.6 mg/kg): ~6.65 h
- Cmax ([2]; human, plasma, intravenous, 3.6 mg/kg, highest Cmax, 1-hour infusion): 3.63 µg/mL
- Vd ([2]; in vivo): moderate
- plasma CL ([2]; in vivo): moderate
- time at which Cmax was achieved (near the end of the infusion) ([2]; schedules 2 and 3): ~4 h
- antitumor response ([3]; 11q-AMP models of head and neck cancer): Complete responses and tumor regression
- overall response rate ([3]; mouse models of head and neck SCC with 11q-AMP): 56%
- overall response rate ([3]; mouse models of head and neck SCC, 11q13WT): 9%
- IC50 [4]: 4.4 µM
- mean free Cmax relative to hERG IC50 ([4]; overall study): about one-tenth
- recommended dose (RP2D) ([5]; i.v. days 1, 4, 8, 11, and 15 every 21 days, ≥4-hour infusion): 8.5 mg/kg
- patients who experienced DLTs ([5]; schedule 1 cohort 5, 5.4 mg/kg, grade 3 QTc prolongation and grade 3 retinopathy): 2/6
- DLTs ([5]; schedule 1 cohorts 1-4 (0.45-3.6 mg/kg), six patients): no DLTs
- maximum administered dose ([5]; schedule 2, once weekly, 28-day cycle, 4-hour infusion): 9.6 mg/kg
- DLTs ([5]; schedule 2 cohort 9 (9.6 mg/kg), two patients of six): DLT of QTc prolongation
- DLTs ([5]; schedule 2 cohorts 5-8 (4.8-7.2 mg/kg)): no DLTs
- maximum administered dose ([5]; schedule 3, 21-day cycle): 11.3 mg/kg
- DLTs ([5]; schedule 3 cohort 3, 6.4 mg/kg): One DLT of hypotension
- DLTs ([5]; schedule 3 cohort 4 (8.5 mg/kg, n = 3)): No DLTs
- DLTs ([5]; schedule 3 cohort 5 (11.3 mg/kg), one patient of six): DLT of an infusion-related reaction
- DLTs ([5]; schedule 3 cohorts 1 or 2 (3.6-4.8 mg/kg), six patients): no DLTs
- IC50 (ERK1/2 kinase): 0.01 µM
- disease control rate [6, 7]: 77%
- overall response rate [6, 7]: 51%
- disease control rate [6, 8]: 21%
- overall response rate [6, 8]: 3%
